Source: ChEMBL document CHEMBL1142648, “Enhancement in antimicrobial activity of 2-(phenyl)-3-(2-butyl-4-chloro-1H-imidazolyl)-5-butylate isoxazolidine” (2005)
In brackets after ≈: the same amount, converted by molar mass.

Columns and labels:
Aspergillus niger = assay: Minimum inhibitory concentration against Aspergillus niger; type: functional
Method in brief: (§1)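 Fungal MIC by tube dilution in potato dextrose broth, 5 mL final volume. Compounds were taken up in DMSO, diluted 1:9 with water, then serially diluted in medium. Spore suspension was added at a final 2 × 10^3 CFU/mL and incubated at 28 °C for 48 h. Absorbance was read at 640 nm. MIC is the lowest no-growth concentration, checked by subculturing 10 µL onto potato dextrose agar and examining under a microscope.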

Cephalosporium = assay: Minimum inhibitory concentration against Cephalosporium acremonium; type: functional, Hapsidospora chrysogena; method in brief: as §1
Escherichia coli = assay: Minimum inhibitory concentration against Escherichia coli; type: functional
Method in brief: (§2)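 Broth tube dilution in brain heart infusion broth, 5 mL final volume. Compounds were dissolved in DMSO, diluted 1:9 with water, then serially diluted in medium. Cells were added at a final 2 × 10^3 CFU/mL and incubated at 37 °C for 24 h. Turbidity was read at 640 nm. MIC is the lowest concentration with no growth, confirmed by spreading 10 µL of clear tubes on BHI agar.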

Staphylococcus aureus = assay: Minimum inhibitory concentration against Staphylococcus aureus; type: functional; method in brief: as §2
Bacillus subtilis = assay: Minimum inhibitory concentration against Bacillus subtilis; type: functional; method in brief: as §2
Fusarium verticillioides = assay: Minimum inhibitory concentration against Fusarium moniliforme; type: functional; method in brief: as §1
[1] = Escherichia coli, read-out: MIC
[2] = Staphylococcus aureus, read-out: MIC
[3] = Bacillus subtilis, read-out: MIC

| Compound | MIC (Aspergillus niger) [µg/mL] | MIC (Cephalosporium) [µg/mL] | MIC (Escherichia coli; [1]) [µg/mL] | MIC (Staphylococcus aureus; [2]) [µg/mL] | MIC (Bacillus subtilis; [3]) [µg/mL] | MIC (Fusarium verticillioides) [µg/mL] | MIC (Cephalosporium; Hapsidospora chrysogena) [µg/mL] | MIC (Escherichia coli) [µg/mL] | MIC (Staphylococcus aureus) [µg/mL] | MIC (Bacillus subtilis) [µg/mL] |
| --- | --- | --- | --- | --- | --- | --- | --- | --- | --- | --- |
| CCCCOC(=O)[C@H]1C[C@@H](c2[nH]c(CCCC)nc2Cl)N(c2ccccc2)O1 (stereo in doubt; A) | 14 (≈ 34.5 µM) | 11 (≈ 27.1 µM) | 10 (≈ 24.6 µM) | 7 (≈ 17.2 µM) | 7 (≈ 17.2 µM) | 13 (≈ 32 µM) |  |  |  |  |
| NYSTATIN | 12 |  |  |  |  | 14 | 11 |  |  |  |
| CN[C@@H]1[C@H](O[C@H]2[C@H](O[C@H]3[C@H](O)[C@@H](O)[C@H](N=C(N)N)[C@@H](O)[C@@H]3N=C(N)N)O[C@@H](C)[C@]2(O)C=O)O[C@@H](CO)[C@H](O)[C@H]1O [STREPTOMYCIN] |  |  | 6 (≈ 10.3 µM) | 3 (≈ 5.16 µM) | 3 (≈ 5.16 µM) |  |  |  |  |  |
| CCCCOC(=O)[C@H]1C[C@@H](c2[nH]c(CCCC)nc2Cl)N(c2ccccc2)O1 (stereo in doubt; B) | 36 (≈ 88.7 µM) | 33 (≈ 81.3 µM) |  |  |  | 28 (≈ 69 µM) |  | 11 (≈ 27.1 µM) | 8 (≈ 19.7 µM) | 7 (≈ 17.2 µM) |
